Calls of active or inactive are those of the source. The calls are words filed in the database; no cut-off is given here.
Assays:
[1] = tested on: CUTLL1; test: Growth inhibition of human CUTLL1 cells at 50 uM in presence of etoposide after 48 hrs by alamar blue assay; format: functional, cell-based
[2] = tested on: CUTLL1; test: Growth inhibition of human CUTLL1 cells at 50 uM in presence of staurosporine after 48 hrs by alamar blue assay; format: functional, cell-based
[3] = biological target: Gamma-secretase (Homo sapiens) (UniProt Q96BI3+Q9NZ42+Q8WW43+P49768+Q92542+P49810); test: Inhibition of gamma secretase in human CUTLL1 cells assessed as effect on NOTCH cleavage level at 25 uM in presence of 1 uM dexamethasone after 24 hrs by Western blotting; format: cell-based
In short: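 Western blot of intracellular NOTCH (ICN) in CUTLL1 cells after 24 h exposure to compound alone or with 1 μM dexamethasone. The γ-secretase inhibitor Compound E (100 nM) plus dexamethasone was the reference treatment.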

[4] = tested on: CUTLL1; test: Growth inhibition of human CUTLL1 cells with low GR expression levels at 50 uM after 48 hrs by alamar blue assay; format: functional, cell-based
In short: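 Human CUTLL1 T-ALL cells engineered to express high (overexpressed) or low (knockdown) glucocorticoid receptor levels. Exposed to compound alone or with 1 μM dexamethasone. Alamar blue growth inhibition read after 48 h.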

[5] = tested on: CUTLL1; test: Increase in GR expression in human CUTLL1 cells at 25 to 50 uM in presence of 1 uM dexamethasone and 1 uM […] and glucocorticoid receptor antagonist RU486 after 24 hrs by RT-qPCR method; format: functional, cell-based
In short: (§1)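 CUTLL1 cells exposed to compound (25 or 50 μM) alone, with 1 μM dexamethasone, or with dexamethasone plus 1 μM RU486, for 6 or 24 h. GR measured as protein by Western blot and as transcript by RT-qPCR.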

[6] = tested on: CUTLL1; test: Increase in GR expression in human CUTLL1 cells at 50 uM after 6 hrs by Western blotting method; format: functional, cell-based; in short: as §1
[7] = tested on: CUTLL1; test: Effect on FKBP5 gene expression in human CUTLL1 cells in presence of 1 uM dexamethasone at 30 uM after 24 hrs by microarray method; format: functional, cell-based
In short: (§2)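 CUTLL1 T-ALL cells exposed 24 h to vehicle (DMSO), dexamethasone alone (1 μM), test agent alone (30 μM), or dexamethasone (1 μM) plus test agent (30 μM), in triplicate. Expression profiled by microarray. Leading-edge genes from GSEA were compared between the dexamethasone-plus-agent and dexamethasone-alone groups, using glucocorticoid-regulated gene sets from ALL patients on glucocorticoid therapy.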

[8] = tested on: CUTLL1; test: Effect on LILRB3 gene expression in human CUTLL1 cells in presence of 1 uM dexamethasone at 30 uM after 24 hrs by microarray method; format: functional, cell-based; in short: as §2
[9] = tested on: CUTLL1; test: Effect on GGNBP2 gene expression in human CUTLL1 cells in presence of 1 uM dexamethasone at 30 uM after 24 hrs by microarray method; format: functional, cell-based; in short: as §2
[10] = tested on: CUTLL1; test: Effect on APITD1 gene expression in human CUTLL1 cells in presence of 1 uM dexamethasone at 30 uM after 24 hrs by microarray method; format: functional, cell-based; in short: as §2
[11] = tested on: CUTLL1; test: Effect on RPS14 gene expression in human CUTLL1 cells in presence of 1 uM dexamethasone at 30 uM after 24 hrs by microarray method; format: functional, cell-based
In short: (§3)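 Human CUTLL1 T-ALL cells exposed for 24 h to vehicle (DMSO), dexamethasone alone (1 μM), test compound alone (30 μM), or dexamethasone 1 μM plus compound 30 μM, each in triplicate. Expression profiled by microarray. Glucocorticoid-regulated gene sets from ALL patients on glucocorticoid therapy scored by GSEA. Leading-edge genes compared between the combination and dexamethasone alone.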

[12] = tested on: CUTLL1; test: Effect on BRCA1 gene expression in human CUTLL1 cells in presence of 1 uM dexamethasone at 30 uM after 24 hrs by microarray method; format: functional, cell-based; in short: as §2
[13] = tested on: CUTLL1; test: Effect on POLE3 gene expression in human CUTLL1 cells in presence of 1 uM dexamethasone at 30 uM after 24 hrs by microarray method; format: functional, cell-based; in short: as §3
[14] = tested on: CUTLL1; test: Effect on TIFA gene expression in human CUTLL1 cells in presence of 1 uM dexamethasone at 30 uM after 24 hrs by microarray method; format: functional, cell-based; in short: as §3
[15] = tested on: CUTLL1; test: Effect on DSCC1 gene expression in human CUTLL1 cells in presence of 1 uM dexamethasone at 30 uM after 24 hrs by microarray method; format: functional, cell-based; in short: as §2
[16] = tested on: CUTLL1; test: Effect on PCNA gene expression in human CUTLL1 cells in presence of 1 uM dexamethasone at 30 uM after 24 hrs by microarray method; format: functional, cell-based; in short: as §3
[17] = tested on: CUTLL1; test: Effect on NXT1 gene expression in human CUTLL1 cells in presence of 1 uM dexamethasone at 30 uM after 24 hrs by microarray method; format: functional, cell-based; in short: as §2
[18] = tested on: CUTLL1; test: Effect on USP1 gene expression in human CUTLL1 cells in presence of 1 uM dexamethasone at 30 uM after 24 hrs by microarray method; format: functional, cell-based; in short: as §3
[19] = tested on: CUTLL1; test: Effect on ALYREF gene expression in human CUTLL1 cells in presence of 1 uM dexamethasone at 30 uM after 24 hrs by microarray method; format: functional, cell-based; in short: as §2
[20] = tested on: CUTLL1; test: Effect on SOCS1 gene expression in human CUTLL1 cells in absence of 1 uM dexamethasone at 30 uM after 24 hrs by microarray method; format: functional, cell-based; in short: as §3
[21] = tested on: CUTLL1; test: Effect on APITD1 gene expression in human CUTLL1 cells in absence of 1 uM dexamethasone at 30 uM after 24 hrs by microarray method; format: functional, cell-based; in short: as §2
[22] = tested on: CUTLL1; test: Effect on PFAS gene expression in human CUTLL1 cells in absence of 1 uM dexamethasone at 30 uM after 24 hrs by microarray method; format: functional, cell-based; in short: as §3
[23] = tested on: CUTLL1; test: Effect on TWISTNB gene expression in human CUTLL1 cells in absence of 1 uM dexamethasone at 30 uM after 24 hrs by microarray method; format: functional, cell-based; in short: as §3
[24] = tested on: CUTLL1; test: Effect on DSCC1 gene expression in human CUTLL1 cells in absence of 1 uM dexamethasone at 30 uM after 24 hrs by microarray method; format: functional, cell-based; in short: as §2
[25] = tested on: CUTLL1; test: Effect on TIPIN gene expression in human CUTLL1 cells in absence of 1 uM dexamethasone at 30 uM after 24 hrs by microarray method; format: functional, cell-based; in short: as §3
[26] = tested on: CUTLL1; test: Effect on HELLS gene expression in human CUTLL1 cells in absence of 1 uM dexamethasone at 30 uM after 24 hrs by microarray method; format: functional, cell-based; in short: as §2
[27] = tested on: CUTLL1; test: Effect on NXT1 gene expression in human CUTLL1 cells in absence of 1 uM dexamethasone at 30 uM after 24 hrs by microarray method; format: functional, cell-based; in short: as §2
[28] = tested on: CUTLL1; test: Effect on RANBP1 gene expression in human CUTLL1 cells in absence of 1 uM dexamethasone at 30 uM after 24 hrs by microarray method; format: functional, cell-based; in short: as §3
[29] = tested on: CUTLL1; test: Effect on RRM1 gene expression in human CUTLL1 cells in absence of 1 uM dexamethasone at 30 uM after 24 hrs by microarray method; format: functional, cell-based; in short: as §3
[30] = tested on: CUTLL1; test: Effect on ATAD2 gene expression in human CUTLL1 cells in absence of 1 uM dexamethasone at 30 uM after 24 hrs by microarray method; format: functional, cell-based; in short: as §2
[31] = tested on: CUTLL1; test: Effect on USP1 gene expression in human CUTLL1 cells in absence of 1 uM dexamethasone at 30 uM after 24 hrs by microarray method; format: functional, cell-based; in short: as §3
[32] = tested on: CUTLL1; test: Effect on CDC45 gene expression in human CUTLL1 cells in absence of 1 uM dexamethasone at 30 uM after 24 hrs by microarray method; format: functional, cell-based; in short: as §2

`Nc1ncc(-c2ccncc2)c(C2CC2)n1` was tested, and the “growth inhibition (GI)” value [1] was “inactive”, the “growth inhibition (GI)” value [2] was “inactive” and the inhibition [3] was “inactive”. The “growth inhibition (GI)” value [4] was “inactive”, the Activity [5] was “inactive” and the Activity [6] was “Active”. The Activity [7] was “Active”, the Activity [8] was “Active” and the Activity [9] was “Active”. The Activity [10] was “Active”, the Activity [11] was “Active” and the Activity [12] was “Active”. For the same molecule, the Activity [13] was “Active”, the Activity [14] was “Active” and the Activity [15] was “Active”. For the same molecule, the Activity [16] was “Active”, the Activity [17] was “Active” and the Activity [18] was “Active”. For the same molecule, the Activity [19] was “Active”, the Activity [20] was “inactive” and the Activity [21] was “inactive”. For the same molecule, the Activity [22] was “inactive”, the Activity [23] was “inactive” and the Activity [24] was “inactive”. For the same molecule, the Activity [25] was “inactive”, the Activity [26] was “inactive” and the Activity [27] was “inactive”. For the same molecule, the Activity [28] was “inactive”, the Activity [29] was “inactive” and the Activity [30] was “inactive”. For the same molecule, the Activity [31] was “inactive” and the Activity [32] was “inactive”.

Source: ChEMBL document CHEMBL3351896, “Small Molecule that Reverses Dexamethasone Resistance in T-cell Acute Lymphoblastic Leukemia (T-ALL)” (ACS Med Chem Lett, 2014)
